Test results as given in ChEMBL document CHEMBL1144256, “Potent Kv1.3 inhibitors from correolide-modification of the C18 position” (Bioorg Med Chem Lett, 2005).

Experiments:
[1] = biological target: T1, Potassium voltage-gated channel subfamily A member 3 (Homo sapiens, UniProt P22001); assay: Inhibitory activity against voltage-gated potassium channel subunit Kv1.3 of human T cells; type: functional, cell-based, T-cell
[2] = biological target: T1, Potassium voltage-gated channel subfamily A member 3; assay: Inhibition of voltage-gated potassium channel subunit Kv1.3 in chinese hamster ovary cells; type: functional, cell-based
Summary of the method: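 Depolarization-induced ⁸⁶Rb⁺ efflux measured in CHO cells stably transfected with human Kv1.3 channel (Rb_Kv functional assay), with short compound incubation; IC50 reported.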

[3] = biological target: T1, Potassium voltage-gated channel subfamily A member 3; assay: Relative T cell IC50 compared to IC50 for correolide assay; type: functional, cell-based
Summary of the method: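 Ratio of correolide IC50 to compound IC50 in the anti-CD3-stimulated human peripheral blood T cell proliferation assay; a larger value means greater potency.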

[4] = biological target: T1, Potassium voltage-gated channel subfamily A member 3; assay: Inhibitory activity against voltage-gated potassium channel subunit Kv1.3; type: functional

T1 sequence (P22001 whole entry): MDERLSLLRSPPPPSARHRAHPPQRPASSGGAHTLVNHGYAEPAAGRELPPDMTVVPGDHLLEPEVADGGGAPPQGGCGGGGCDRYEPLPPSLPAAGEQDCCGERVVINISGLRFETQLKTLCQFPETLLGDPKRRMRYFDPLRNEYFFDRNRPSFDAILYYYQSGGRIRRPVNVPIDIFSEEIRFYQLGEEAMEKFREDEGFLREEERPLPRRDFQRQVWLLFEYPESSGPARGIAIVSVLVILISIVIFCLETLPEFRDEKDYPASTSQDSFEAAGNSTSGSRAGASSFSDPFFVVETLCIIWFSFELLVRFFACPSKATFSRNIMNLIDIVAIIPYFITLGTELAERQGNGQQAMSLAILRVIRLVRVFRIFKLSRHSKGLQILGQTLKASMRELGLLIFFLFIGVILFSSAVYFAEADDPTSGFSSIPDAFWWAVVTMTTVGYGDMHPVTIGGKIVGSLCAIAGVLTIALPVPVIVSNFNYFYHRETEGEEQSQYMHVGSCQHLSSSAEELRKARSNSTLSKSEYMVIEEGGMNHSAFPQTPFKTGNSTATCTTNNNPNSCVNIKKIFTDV

| IC50 [1] [nM] | IC50 [2] [nM] | Ratio [3] | IC50 [4] [nM] | SMILES |
| --- | --- | --- | --- | --- |
| 25.6 | 19 | 7.2 |  | COc1ccccc1[C@H](C)C[C@]1(O)C(C)=C[C@@H](OC(C)=O)[C@]2(C)C3[C@H](OC(C)=O)[C@H](OC(C)=O)[C@@]4([C@@H](C)OC(C)=O)COCC=CC4[C@]3(C)CCC21 (stereo partly drawn) |
|  | 145 |  |  | C=C(CC1(O)C(C)=C[C@@H](OC(C)=O)[C@@]2(C)C1CC[C@]1(C)C2[C@H](OC(C)=O)[C@H](OC(C)=O)[C@@]2([C@@H](C)OC(C)=O)COCC=CC12)c1ccccc1[S+](C)[O-] (stereo in doubt; 34) |
|  | 31 |  |  | CC(=O)Oc1ccccc1CCC1(O)C(C)=C[C@@H](OC(C)=O)[C@@]2(C)C1CC[C@]1(C)C2[C@H](OC(C)=O)[C@H](OC(C)=O)[C@@]2([C@@H](C)OC(C)=O)COCC=CC12 (stereo partly drawn) |
| 31.7 | 17 | 5.8 |  | C=C(CC1(O)C(C)=C[C@@H](OC(C)=O)[C@@]2(C)C1CC[C@]1(C)C2[C@H](OC(C)=O)[C@H](OC(C)=O)[C@@]2([C@@H](C)OC(C)=O)COCC=CC12)c1ccccc1SCC (stereo partly drawn) |
| 613 | 120 | 0.3 |  | CC(=O)O[C@H]1C2[C@@](C)(CCC3C(O)(C[C@H](C)c4ccccc4)C(C)=C[C@@H](OC(C)=O)[C@@]32C)C2C=CCOC[C@]2([C@@H](C)OC(C)=O)[C@H]1OC(C)=O (stereo partly drawn) |
| 36.8 | 28 | 5 |  | CCc1ccccc1[C@H](C)CC1(O)C(C)=C[C@@H](OC(C)=O)[C@@]2(C)C1CC[C@]1(C)C2[C@H](OC(C)=O)[C@H](OC(C)=O)[C@@]2([C@@H](C)OC(C)=O)COCC=CC12 (stereo partly drawn) |
|  | 352 |  |  | C=C(CC1(O)C(C)=C[C@@H](OC(C)=O)[C@@]2(C)C1CC[C@]1(C)C2[C@H](OC(C)=O)[C@H](OC(C)=O)[C@@]2([C@@H](C)OC(C)=O)COCC=CC12)c1ccccc1S(=O)OC (stereo partly drawn) |
|  | 48 |  |  | C=CC[C@H](CC1(O)C(C)=C[C@@H](OC(C)=O)[C@@]2(C)C1CC[C@]1(C)C2[C@H](OC(C)=O)[C@H](OC(C)=O)[C@@]2([C@@H](C)OC(C)=O)COCC=CC12)c1ccccc1CC (stereo partly drawn) |
| 1840 | 87 | 0.1 |  | CC(=O)O[C@H]1C2[C@@](C)(CCC3C(O)(CCc4ccccc4C(F)(F)F)C(C)=C[C@@H](OC(C)=O)[C@@]32C)C2C=CCOC[C@]2([C@@H](C)OC(C)=O)[C@H]1OC(C)=O (stereo partly drawn) |
|  | 12 |  |  | CCc1ccccc1[C@H](CC)CC1(O)C(C)=C[C@@H](OC(C)=O)[C@@]2(C)C1CC[C@]1(C)C2[C@H](OC(C)=O)[C@H](OC(C)=O)[C@@]2([C@@H](C)OC(C)=O)COCC=CC12 (stereo partly drawn) |
| 14.7 | 14 | 12.5 |  | C=C(CC1(O)C(C)=C[C@@H](OC(C)=O)[C@@]2(C)C1CC[C@]1(C)C2[C@H](OC(C)=O)[C@H](OC(C)=O)[C@@]2([C@@H](C)OC(C)=O)COCC=CC12)c1ccccc1SC (stereo partly drawn) |
| 12.3 | 37 | 15 |  | CCOc1ccccc1[C@H](C)CC1(O)C(C)=C[C@@H](OC(C)=O)[C@@]2(C)C1CC[C@]1(C)C2[C@H](OC(C)=O)[C@H](OC(C)=O)[C@@]2([C@@H](C)OC(C)=O)COCC=CC12 (stereo partly drawn) |
| 25.5 | 44 | 7.2 |  | C=C(CC1(O)C(C)=C[C@@H](OC(C)=O)[C@@]2(C)C1CC[C@]1(C)C2[C@H](OC(C)=O)[C@H](OC(C)=O)[C@@]2([C@@H](C)OC(C)=O)COCC=CC12)c1ccccc1CC (stereo partly drawn) |
|  | 270 |  |  | CC(=O)O[C@H]1C2[C@@](C)(CCC3C(O)(CCCCc4ccccc4)C(C)=C[C@@H](OC(C)=O)[C@@]32C)C2C=CCOC[C@]2([C@@H](C)OC(C)=O)[C@H]1OC(C)=O (stereo partly drawn) |

The next lines start with the compound.

| SMILES | IC50 [1] [nM] | IC50 [2] [nM] | Ratio [3] | IC50 [4] [nM] |
| --- | --- | --- | --- | --- |
| COC(=O)C12O[C@@H]1C(=O)CC1(O)C3CC[C@]4(C)C([C@H](OC(C)=O)[C@H](OC(C)=O)[C@@]5([C@@H](C)OC(C)=O)COCC=CC45)[C@@]3(C)[C@H](OC(C)=O)[C@H](OC(C)=O)[C@]12C (stereo partly drawn) |  |  |  | 35 |
| CC(=O)O[C@H]1C2[C@@](C)(CCC3C(O)(C(C)Cc4ccccc4)C(C)=C[C@@H](OC(C)=O)[C@@]32C)C2C=CCOC[C@]2([C@@H](C)OC(C)=O)[C@H]1OC(C)=O (stereo partly drawn) |  | 200 |  |  |
| COc1cccc(CCC2(O)C(C)=C[C@@H](OC(C)=O)[C@@]3(C)C2CC[C@]2(C)C3[C@H](OC(C)=O)[C@H](OC(C)=O)[C@@]3([C@@H](C)OC(C)=O)COCC=CC23)c1 (stereo partly drawn) | 1310 | 24 | 0.14 |  |
| CC(=O)O[C@H]1C2[C@@](C)(CCC3C(=O)C(C)=C[C@@H](OC(C)=O)[C@@]32C)C2C=CCOC[C@]2([C@@H](C)OC(C)=O)[C@H]1OC(C)=O (stereo partly drawn) |  |  |  | 5600 |
| CC(=O)O[C@H]1C2[C@@](C)(CCC3C(O)(CCc4ccccc4O)C(C)=C[C@@H](OC(C)=O)[C@@]32C)C2C=CCOC[C@]2([C@@H](C)OC(C)=O)[C@H]1OC(C)=O (stereo partly drawn) | 428 | 26 | 0.43 |  |
| CC(=O)O[C@H]1C2[C@@](C)(CCC3C(O)(CCc4ccccc4)C(C)=C[C@@H](OC(C)=O)[C@@]32C)C2C=CCOC[C@]2([C@@H](C)OC(C)=O)[C@H]1OC(C)=O (stereo partly drawn) | 460 | 26 | 0.4 |  |
| CC(=O)O[C@H]1C2[C@@](C)(CCC3C(O)(CCc4ccccc4F)C(C)=C[C@@H](OC(C)=O)[C@@]32C)C2C=CCOC[C@]2([C@@H](C)OC(C)=O)[C@H]1OC(C)=O (stereo partly drawn) | 245 | 74 | 0.75 |  |
| CC(=O)O[C@H]1C2[C@@](C)(CCC3C(O)(CCCc4ccccc4)C(C)=C[C@@H](OC(C)=O)[C@@]32C)C2C=CCOC[C@]2([C@@H](C)OC(C)=O)[C@H]1OC(C)=O (stereo partly drawn) |  | 150 |  |  |
| CCOc1ccccc1CCC1(O)C(C)=C[C@@H](OC(C)=O)[C@@]2(C)C1CC[C@]1(C)C2[C@H](OC(C)=O)[C@H](OC(C)=O)[C@@]2([C@@H](C)OC(C)=O)COCC=CC12 (stereo partly drawn) | 80 | 34 | 2.3 |  |
| CC(=O)O[C@H]1C2[C@@](C)(CCC3C(O)(CCC=C(C)C)C(C)=C[C@@H](OC(C)=O)[C@@]32C)C2C=CCOC[C@]2([C@@H](C)OC(C)=O)[C@H]1OC(C)=O (stereo partly drawn) |  | 21 |  |  |
| COc1ccc(CCC2(O)C(C)=C[C@@H](OC(C)=O)[C@@]3(C)C2CC[C@]2(C)C3[C@H](OC(C)=O)[C@H](OC(C)=O)[C@@]3([C@@H](C)OC(C)=O)COCC=CC23)cc1 (stereo partly drawn) |  | 130 |  |  |
| CC(=O)O[C@H]1C2[C@@](C)(CCC3C(O)(c4ccccc4)C(C)=C[C@@H](OC(C)=O)[C@@]32C)C2C=CCOC[C@]2([C@@H](C)OC(C)=O)[C@H]1OC(C)=O (stereo partly drawn) |  | 2000 |  |  |
| CC[C@H](CC1(O)C(C)=C[C@@H](OC(C)=O)[C@@]2(C)C1CC[C@]1(C)C2[C@H](OC(C)=O)[C@H](OC(C)=O)[C@@]2([C@@H](C)OC(C)=O)COCC=CC12)c1ccccc1OC (stereo partly drawn) | 29.2 | 28 | 6.3 |  |
| C=CC[C@H](CC1(O)C(C)=C[C@@H](OC(C)=O)[C@@]2(C)C1CC[C@]1(C)C2[C@H](OC(C)=O)[C@H](OC(C)=O)[C@@]2([C@@H](C)OC(C)=O)COCC=CC12)c1ccccc1OC (stereo partly drawn) | 32.9 | 21 | 5.6 |  |
| CC(=O)O[C@H]1C2[C@@](C)(CCC3C(O)(C[C@@H](C)c4ccccc4)C(C)=C[C@@H](OC(C)=O)[C@@]32C)C2C=CCOC[C@]2([C@@H](C)OC(C)=O)[C@H]1OC(C)=O (stereo partly drawn) | 102 | 12 | 1.8 |  |
| CC(=O)O[C@H]1C2[C@@](C)(CCC3C(O)(Cc4ccccc4)C(C)=C[C@@H](OC(C)=O)[C@@]32C)C2C=CCOC[C@]2([C@@H](C)OC(C)=O)[C@H]1OC(C)=O (stereo partly drawn) |  | 380 |  |  |
| C=CCC1(O)C(C)=C[C@@H](OC(C)=O)[C@@]2(C)C1CC[C@]1(C)C2[C@H](OC(C)=O)[C@H](OC(C)=O)[C@@]2([C@@H](C)OC(C)=O)COCC=CC12 (stereo partly drawn) |  | 143 |  |  |
| CC(=O)O[C@H]1C2[C@@](C)(CCC3C(O)(CC(C)(C)c4ccccc4)C(C)=C[C@@H](OC(C)=O)[C@@]32C)C2C=CCOC[C@]2([C@@H](C)OC(C)=O)[C@H]1OC(C)=O (stereo partly drawn) | 184 | 19 | 1 |  |
| C=C(C[C@]1(O)C(C)=C[C@@H](OC(C)=O)[C@]2(C)C3[C@H](OC(C)=O)[C@H](OC(C)=O)[C@@]4([C@@H](C)OC(C)=O)COCC=CC4[C@]3(C)CCC21)c1ccccc1 (stereo partly drawn) | 131 | 19 | 1.4 |  |
| CC(=O)O[C@H]1C2[C@@](C)(CCC3C(O)(CCc4ccccc4C)C(C)=C[C@@H](OC(C)=O)[C@@]32C)C2C=CCOC[C@]2([C@@H](C)OC(C)=O)[C@H]1OC(C)=O (stereo partly drawn) | 194 | 41 | 0.95 |  |
| C=C1C[C@@]2(O)C3CC[C@]4(C)C([C@H](OC(C)=O)[C@H](OC(C)=O)[C@@]5([C@@H](C)OC(C)=O)COC(=O)C=CC45)[C@@]3(C)[C@H](OC(C)=O)[C@H](OC(C)=O)[C@@]2(C)C2(C(=O)OC)O[C@H]12 (stereo partly drawn) [CORRELOID] | 184 | 100 |  |  |
| C=C(CC1(O)C(C)=C[C@@H](OC(C)=O)[C@@]2(C)C1CC[C@]1(C)C2[C@H](OC(C)=O)[C@H](OC(C)=O)[C@@]2([C@@H](C)OC(C)=O)COCC=CC12)c1ccccc1OC (stereo partly drawn) | 51.1 | 11 | 3.6 |  |
| COc1ccccc1CCC1(O)C(C)=C[C@@H](OC(C)=O)[C@@]2(C)C1CC[C@]1(C)C2[C@H](OC(C)=O)[C@H](OC(C)=O)[C@@]2([C@@H](C)OC(C)=O)COCC=CC12 (stereo partly drawn) | 142 | 14 | 1.3 |  |
| C=CC1(O)C(C)=C[C@@H](OC(C)=O)[C@@]2(C)C1CC[C@]1(C)C2[C@H](OC(C)=O)[C@H](OC(C)=O)[C@@]2([C@@H](C)OC(C)=O)COCC=CC12 (stereo partly drawn) |  | 1810 |  |  |
| C=C(CC1(O)C(C)=C[C@@H](OC(C)=O)[C@@]2(C)C1CC[C@]1(C)C2[C@H](OC(C)=O)[C@H](OC(C)=O)[C@@]2([C@@H](C)OC(C)=O)COCC=CC12)c1ccccc1[S+](C)[O-] (stereo in doubt; 35) |  | 259 |  |  |
| C=CCCC1(O)C(C)=C[C@@H](OC(C)=O)[C@@]2(C)C1CC[C@]1(C)C2[C@H](OC(C)=O)[C@H](OC(C)=O)[C@@]2([C@@H](C)OC(C)=O)COCC=CC12 (stereo partly drawn) |  | 664 |  |  |
